This note sets out measurements from ChEMBL document CHEMBL1130246, “Tyrosine kinase inhibitors. 13. Structure-activity relationships for soluble 7-substituted 4-[(3-bromophenyl)amino]pyrido[4,3-d]pyrimidines designed as inhibitors of the tyrosine kinase activity of the epidermal growth factor receptor” (J Med Chem, 1997).

Data set [1] concerns the target T1, Epidermal growth factor receptor (Homo sapiens, UniProt P00533). The experiment in a line: Inhibition of phosphorylation of polyglutamic acid/tyrosine random copolymer by epidermal growth factor receptor.
A short description of data set [2]: Solubility in water was determined. The class given is physicochemical. The procedure, abridged:
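Drug weighed to give approximately 50 mM, sonicated 30 min in 0.05 M sodium lactate buffer (neutral compounds, amine hydrochlorides) or water (sodium salts of acids), left 30 min, centrifuged 13 000 rpm 3 min; supernatant concentration measured by HPLC against calibration from MeOH or DMSO stocks, assuming linear response; 20 °C.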

The target in data set [3] is T1, Epidermal growth factor receptor. The data set can be described thus: Inhibition of epidermal growth factor receptor (EGFR) from human A431 carcinoma cells.
Data set [4] shares this target. The experiment in a line: Inhibition of epidermal growth factor receptor (EGFR) autophosphorylation in A431 cells.
For data set [5], the species on record is Mus musculus. The data set can be described thus: Treatment-related weight loss in mice. The class given is functional. The procedure, abridged:
(§1)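 Mice 18-22 g, randomized, implanted sc with A431 epidermoid or EGFR-transfected NIH 3T3 tumor fragments in right axilla on day 0; tumors maintained by serial passage in NCr nu/nu nude mice. Isethionate salts given ip in water, b.i.d. on indicated schedules (days 7-21, 3-17 or 1-15), dosed by average cage weight; solutions prepared 5 days at a time. Maximum treatment-related body weight loss recorded.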

Data set [6] is filed under the species Mus musculus. The experiment in a line: Ratio of median treated tumor mass on the last day of therapy divided by the median control tumor mass x 100%. It counts as functional. The procedure, abridged: as §1

Structures are written as SMILES. Values after ≈ are worked out from the molar mass of the structure shown. Values joined by “and” are separate entries in the source; they are usually repeats but may differ in a detail not shown here. Identical values can stand only once.

T1 sequence (P00533 whole entry): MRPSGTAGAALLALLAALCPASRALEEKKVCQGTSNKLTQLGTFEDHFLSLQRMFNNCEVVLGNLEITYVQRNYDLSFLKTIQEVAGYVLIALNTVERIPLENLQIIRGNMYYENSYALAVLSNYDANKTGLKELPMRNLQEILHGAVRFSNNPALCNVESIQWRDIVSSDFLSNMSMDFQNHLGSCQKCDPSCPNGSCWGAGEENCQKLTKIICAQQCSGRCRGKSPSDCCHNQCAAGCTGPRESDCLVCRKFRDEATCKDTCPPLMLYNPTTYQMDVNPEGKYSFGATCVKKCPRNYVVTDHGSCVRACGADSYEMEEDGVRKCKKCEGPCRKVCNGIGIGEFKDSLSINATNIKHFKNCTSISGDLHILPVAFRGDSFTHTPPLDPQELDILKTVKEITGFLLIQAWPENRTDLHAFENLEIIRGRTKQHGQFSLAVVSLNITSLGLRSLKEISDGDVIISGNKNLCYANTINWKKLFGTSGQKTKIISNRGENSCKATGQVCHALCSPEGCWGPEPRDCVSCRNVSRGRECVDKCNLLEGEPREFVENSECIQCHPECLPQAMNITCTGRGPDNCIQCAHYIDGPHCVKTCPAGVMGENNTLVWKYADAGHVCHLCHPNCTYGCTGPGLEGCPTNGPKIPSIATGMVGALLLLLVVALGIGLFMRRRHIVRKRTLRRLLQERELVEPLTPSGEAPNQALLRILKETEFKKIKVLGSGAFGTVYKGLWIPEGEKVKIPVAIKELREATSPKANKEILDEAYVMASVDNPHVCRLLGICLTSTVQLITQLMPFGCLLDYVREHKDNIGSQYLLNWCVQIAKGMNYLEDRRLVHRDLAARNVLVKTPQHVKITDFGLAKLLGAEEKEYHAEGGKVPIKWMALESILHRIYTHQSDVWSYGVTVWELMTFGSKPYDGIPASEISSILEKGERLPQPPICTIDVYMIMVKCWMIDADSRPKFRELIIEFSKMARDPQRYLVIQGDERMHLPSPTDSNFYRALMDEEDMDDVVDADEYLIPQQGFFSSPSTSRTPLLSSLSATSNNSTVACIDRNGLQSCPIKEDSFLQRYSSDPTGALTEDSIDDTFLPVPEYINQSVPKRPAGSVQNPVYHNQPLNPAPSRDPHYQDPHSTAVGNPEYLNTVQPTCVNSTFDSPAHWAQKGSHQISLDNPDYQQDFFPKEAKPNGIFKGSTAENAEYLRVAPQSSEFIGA

In turn, `OCCN(CCO)CCNc1cc2ncnc(Nc3cccc(Br)c3)c2cn1` showed an IC50 in data set [1] of 9.2 nM. In other words, the single-digit nanomolar range.
As to `CN(C)CCCCCNc1cc2ncnc(Nc3cccc(Br)c3)c2cn1`, 8.4 nM corresponded to half-maximal inhibition in data set [1] (IC50).
Regarding `CN(CC(O)CO)c1cc2ncnc(Nc3cccc(Br)c3)c2cn1` (stereo unspecified), in data set [1], the IC50 was determined as 3.2 nM.
In turn, `Brc1cccc(Nc2ncnc3cc(NCCc4c[nH]cn4)ncc23)c1` registered a solubility in data set [2] of 35 mM (≈ 14.4 mg/mL). The same compound gave an IC50 in data set [3] of 0.91 nM.
As to `OCCN(CCO)c1cc2ncnc(Nc3cccc(Br)c3)c2cn1`, the IC50 in data set [1] came out at 12 nM.
In the case of `O=S(=O)(O)CCNc1cc2ncnc(Nc3cccc(Br)c3)c2cn1`, the IC50 was more than 1000 nM in data set [4] and 1.4 nM in data set [1].
`Cc1cccc(Nc2ncnc3cc(NCCCN4CCN(C)CC4)ncc23)c1`: the IC50 in data set [1] was found to be 5.6 nM.
In data set [2], `Cc1cccc(Nc2ncnc3cc(NCCc4c[nH]cn4)ncc23)c1` came in with a solubility of more than 39 mM. This compound also showed an IC50 in data set [3] of 7.2 nM.
In the case of `Cc1cccc(Nc2ncnc3cc(NCCCCN(C)C)ncc23)c1`, in data set [1], the concentration for half-maximal inhibition (IC50) was 5.4 nM. This counts as single-digit nanomolar.
On the same count and under the same terms, under `Brc1cccc(Nc2ncnc3cc(NCCCCN4CCOCC4)ncc23)c1` stands 5.4 nM.
Turning to `OCC(O)CNc1cc2ncnc(Nc3cccc(Br)c3)c2cn1` (stereo unspecified), the half-maximal inhibitory concentration (IC50) amounted to 227 nM in data set [4] and 0.92 nM in data set [1].
In the case of `CN(CCO)c1cc2ncnc(Nc3cccc(Br)c3)c2cn1`, in data set [1], the IC50 was found to be 2.6 nM. In other words, the single-digit nanomolar range.
Same read-out and setting: under `OCC(O)C(O)C(O)C(O)CNc1cc2ncnc(Nc3cccc(Br)c3)c2cn1` (stereo unspecified) stands 4.8 nM; under `OCC(CO)Nc1cc2ncnc(Nc3cccc(Br)c3)c2cn1`, 14 nM; under `CNc1cc2ncnc(Nc3cccc(C)c3)c2cn1`, 1.4 nM.
For `O=C(O)CCCNc1cc2ncnc(Nc3cccc(Br)c3)c2cn1`, the IC50 in data set [1] is 0.28 nM.
Still for that read-out and setting: under `CN(C)CCNc1cc2ncnc(Nc3cccc(Br)c3)c2cn1` stands 45 nM; under `CN(C)CCCNc1cc2ncnc(Nc3cccc(Br)c3)c2cn1`, 8.8 nM.
On the same count and under the same terms, under `CN1CCN(CCCNc2cc3ncnc(Nc4cccc(Br)c4)c3cn2)CC1` stands 4.9 nM.
Regarding `Brc1cccc(Nc2ncnc3cc(NCCCn4ccnc4)ncc23)c1`, the solubility in data set [2] was more than 40 mM. The IC50 in data set [3] came out at 0.51 nM.
With `[O-][N+]1(CCCNc2cc3ncnc(Nc4cccc(Br)c4)c3cn2)CCOCC1`, the IC50 in data set [4] is more than 1000 nM; in data set [1] it was 0.74 nM.
In data set [1], `CN(C)CCN(C)c1cc2ncnc(Nc3cccc(Br)c3)c2cn1` came in with an IC50 of 40 nM.
The compound `CN(C)CCCCNc1cc2ncnc(Nc3cccc(Br)c3)c2cn1` displayed an IC50 in data set [1] of 7.4 nM. In data set [5], this compound came in with a Weight loss of 1 g.
In turn, `CN(CC(O)C(O)C(O)C(O)CO)c1cc2ncnc(Nc3cccc(Br)c3)c2cn1` (stereo unspecified) yielded an IC50 in data set [1] of 3.2 nM.
Turning to `O=C(O)CCNc1cc2ncnc(Nc3cccc(Br)c3)c2cn1`, the figures for the IC50 in data set [4] and in data set [1] were 11400 nM and 0.61 nM, respectively.
The compound `NNc1cc2ncnc(Nc3cccc(Br)c3)c2cn1` yielded an IC50 in data set [1] of 7.1 nM.
The compound `OCCN(CCO)CCCNc1cc2ncnc(Nc3cccc(Br)c3)c2cn1` gave an IC50 in data set [1] of 1.2 nM. This IC50 is about 5.9-fold lower than that of the compound before.
The same measure, in the same setting: next, `O=C(O)CNc1cc2ncnc(Nc3cccc(Br)c3)c2cn1`: 1.5 nM; `CN(CC(=O)O)c1cc2ncnc(Nc3cccc(Br)c3)c2cn1`: 16 nM.
Consider `Brc1cccc(Nc2ncnc3cc(NCCCN4CCOCC4)ncc23)c1`, for which the IC50 worked out at 8.1 nM in data set [4] and 1.9 nM in data set [1]. Also, the T/C in data set [6] came out at 34%. For the same compound, the Weight loss in data set [5] is 1.7 g and 0.9 g.
As for `Cc1cccc(Nc2ncnc3cc(NCCCn4ccnc4)ncc23)c1`, the solubility in data set [2] is more than 34 mM. Also, inhibition in data set [3] was half-maximal at 3.5 nM (IC50).
With `Brc1cccc(Nc2ncnc3cc(NCCN4CCOCC4)ncc23)c1`, the IC50 stood at 36 nM in data set [4] and 3.2 nM in data set [1].
Turning to `OCCNc1cc2ncnc(Nc3cccc(Br)c3)c2cn1`, the IC50 in data set [1] amounted to 0.24 nM. In other words, the sub-nanomolar range.
